Consider nine molecules from ChEMBL document CHEMBL1133252 (Bioorg Med Chem Lett, 2000).

In one test the test system is L1210. Put plainly: Inhibitory activity against L1210 leukemia cells. The class given is functional, cell-based. The following applies: Mus musculus.
The target in another test is T1, DNA topoisomerase 2 (Drosophila melanogaster, UniProt P15348).
T1 sequence (P15348 whole entry): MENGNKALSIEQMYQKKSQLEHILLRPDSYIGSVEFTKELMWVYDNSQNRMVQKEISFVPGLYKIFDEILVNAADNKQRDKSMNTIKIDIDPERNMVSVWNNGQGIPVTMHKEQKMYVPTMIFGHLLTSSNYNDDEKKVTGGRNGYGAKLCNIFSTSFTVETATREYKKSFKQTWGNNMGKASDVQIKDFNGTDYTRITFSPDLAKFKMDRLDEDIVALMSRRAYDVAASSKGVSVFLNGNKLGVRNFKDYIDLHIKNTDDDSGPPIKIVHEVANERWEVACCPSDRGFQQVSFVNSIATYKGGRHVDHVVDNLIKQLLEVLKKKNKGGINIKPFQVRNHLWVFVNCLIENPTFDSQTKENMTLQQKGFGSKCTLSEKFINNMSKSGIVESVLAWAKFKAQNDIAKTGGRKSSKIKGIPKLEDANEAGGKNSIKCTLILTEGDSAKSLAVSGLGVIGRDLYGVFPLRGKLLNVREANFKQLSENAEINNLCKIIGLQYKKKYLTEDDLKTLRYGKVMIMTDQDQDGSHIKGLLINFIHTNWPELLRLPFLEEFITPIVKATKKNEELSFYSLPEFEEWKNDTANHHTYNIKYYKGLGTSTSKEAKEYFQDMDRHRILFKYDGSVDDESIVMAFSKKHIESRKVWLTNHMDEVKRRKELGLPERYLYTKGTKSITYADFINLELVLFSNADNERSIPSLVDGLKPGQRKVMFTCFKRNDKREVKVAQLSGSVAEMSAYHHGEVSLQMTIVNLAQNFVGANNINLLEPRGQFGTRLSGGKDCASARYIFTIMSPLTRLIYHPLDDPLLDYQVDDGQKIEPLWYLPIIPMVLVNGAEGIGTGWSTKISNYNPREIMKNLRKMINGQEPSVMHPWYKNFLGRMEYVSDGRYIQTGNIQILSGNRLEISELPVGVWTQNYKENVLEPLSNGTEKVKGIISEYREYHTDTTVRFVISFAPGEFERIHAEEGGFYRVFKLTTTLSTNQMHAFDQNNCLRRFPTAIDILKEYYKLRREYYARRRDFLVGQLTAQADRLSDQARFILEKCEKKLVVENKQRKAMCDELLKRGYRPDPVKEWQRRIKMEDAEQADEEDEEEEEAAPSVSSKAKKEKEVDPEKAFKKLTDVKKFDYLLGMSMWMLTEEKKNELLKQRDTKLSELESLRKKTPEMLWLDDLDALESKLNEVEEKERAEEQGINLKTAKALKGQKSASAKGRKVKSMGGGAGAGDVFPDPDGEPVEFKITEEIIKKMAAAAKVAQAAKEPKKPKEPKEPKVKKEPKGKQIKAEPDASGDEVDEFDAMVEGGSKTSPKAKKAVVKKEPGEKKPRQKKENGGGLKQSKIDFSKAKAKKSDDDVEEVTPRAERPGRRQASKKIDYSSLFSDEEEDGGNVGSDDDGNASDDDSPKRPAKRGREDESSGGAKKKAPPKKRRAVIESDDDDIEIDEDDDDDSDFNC
Put plainly: Inhibition of topoisomerase IIin vitro through a novel, non-DNA-strandcleaving mechanism.

Test [1] has as its target Serine/threonine-protein phosphatase 2A catalytic subunit (Gallus gallus). Put plainly: Inhibitory activity against partially purified (chicken skeletal muscle) Protein phosphatase 2A.
The subject of a further test is 143B. Put plainly: Inhibitory activity against tumor osteosarcoma cell line 143B after 72 hr continuous exposure to compound. The test is classed as functional, cell-based. The settings on record: Homo sapiens. In outline: (§1)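 Log-phase cells were plated in triplicate at 2500–3500 cells/well, and the compound was added 24 h later for 72 h continuous exposure. […] Media: A2780/143B DMEM+5% FBS; HT29 DMEM+10% FBS; HCT116 RPMI+10% FBS; ADDP (cisplatin-resistant A2780) RPMI+5% FBS.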

Another test concerns A2780. Put plainly: Inhibitory activity against ovarian tumor cell line A2780 after 72 hr continuous exposure to compound. The class given is functional, cell-based. The settings on record: Homo sapiens, A2780, 72 h. In outline:
as §1

Another test concerns ADDP cell line. Put plainly: Inhibitory activity against ovarian tumor cell line ADDP after 72 hr continuous exposure to compound. The settings on record: Homo sapiens. The test is classed as functional, cell-based. The procedure, abridged: as §1
The next test has as its system HCT-116. Put plainly: Inhibitory activity against colon tumor cell line HCT116 after 72 hr continuous exposure to compound. The test is classed as functional, cell-based. The following applies: Homo sapiens, HCT-116, 72 h. In outline:
as §1

Another test relates to HT-29. Put plainly: Inhibitory activity against colon tumor cell line HT-29 after 72 hr continuous exposure to compound. The class given is functional, cell-based. The settings on record: Homo sapiens, HT-29, 72 h. In outline:
as §1

In test [2] the target is Serine/threonine-protein phosphatase 2A catalytic subunit alpha isoform (Homo sapiens) (UniProt P67775). Put plainly: The compound was tested for the selectivity against protein phosphatases 2A.
Sequence of Serine/threonine-protein phosphatase 2A catalytic subunit alpha isoform (Homo sapiens) (P67775 whole entry, canonical isoform): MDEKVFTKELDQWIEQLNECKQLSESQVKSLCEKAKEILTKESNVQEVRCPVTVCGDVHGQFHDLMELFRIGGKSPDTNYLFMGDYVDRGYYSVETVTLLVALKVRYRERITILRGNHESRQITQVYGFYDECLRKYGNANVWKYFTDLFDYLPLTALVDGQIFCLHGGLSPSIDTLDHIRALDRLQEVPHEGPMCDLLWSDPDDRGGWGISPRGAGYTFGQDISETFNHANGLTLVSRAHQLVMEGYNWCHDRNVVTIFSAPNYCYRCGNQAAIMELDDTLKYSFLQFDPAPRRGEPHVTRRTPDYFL

On to `C[C@@](O)(/C=C/[C@H]1CC=CC(=O)O1)[C@@H](C[C@@H](O)\C=C/C=C\C=C\CO)OP(=O)(O)O` [FOSTRIECIN], for which the half-maximal inhibitory concentration (IC50) with L1210 came out at 0.46 µM; on DNA topoisomerase 2, 40 µM; in [1] it was 0.0034 µM.

Turning to `CCCOC1OC(=O)[C@H]2[C@@H]1[C@@H]1CC[C@H]2O1` (some centres undefined), the IC50 is > 1000 µM with 143B; 375 µM with A2780; 535 µM in the test with ADDP cell line; 195 µM in the test on HCT-116; 41 µM in the test with HT-29.

On to `CCCOC(=O)C1C(C(=O)O)[C@@H]2CC[C@H]1O2` (single isomer, unassigned), for which the IC50 in the test on ADDP cell line worked out at 315 µM; with HCT-116, 75 µM; with HT-29, 15 µM.

Turning to `C[C@@]12C(=O)OC(=O)[C@]1(C)[C@H]1CC[C@@H]2O1` [CANTHARIDIN], the IC50 with 143B amounted to 10 µM; in the test with A2780, 10 µM; in the test with ADDP cell line it was 11 µM; in the test with HCT-116, 9 µM; with HT-29, 6.4 µM.

On to `O=C1OC(=O)[C@H]2[C@@H]1[C@@H]1CC[C@H]2O1`, for which the half-maximal inhibitory concentration (IC50) is 43 µM with 143B; 50 µM with A2780; 47 µM in the test on ADDP cell line; 24 µM in the test with HCT-116; 33 µM with HT-29.

Turning to `CCOC(=O)C1C(C(=O)O)[C@@H]2CC[C@H]1O2` (single isomer, unassigned), the IC50 was determined as 437 µM in the test with 143B; 185 µM with A2780; 330 µM in the test on ADDP cell line; 266 µM in the test on HCT-116; 243 µM in the test on HT-29; 0.45 µM in [1]. Further, the Selectivity in test [2] turned out to be 6.6.

Regarding `CCOC1OC(=O)[C@H]2[C@@H]1[C@@H]1CC[C@H]2O1` (some centres undefined), the concentration for half-maximal inhibition (IC50) with 143B amounted to 103 µM; in the test with A2780, 100 µM; in the test on ADDP cell line, 107 µM; in the test with HCT-116 it was 80 µM; in the test with HT-29 it was 26 µM.

`COC(=O)C1C(C(=O)O)[C@@H]2CC[C@H]1O2` (single isomer, unassigned): the IC50 in the test with 143B is 118 µM; in the test on A2780, 100 µM; in the test with ADDP cell line, 180 µM; in the test with HCT-116, 76 µM; in the test on HT-29, 105 µM.

In the case of `COC1OC(=O)[C@H]2[C@@H]1[C@@H]1CC[C@H]2O1` (some centres undefined), the IC50 was > 1000 µM with 143B; 538 µM in the test with A2780; 323 µM with ADDP cell line; 143 µM in the test on HCT-116; 28 µM in the test on HT-29; > 1000 µM in [1].
